# Results reported in ChEMBL document CHEMBL4219228, “Substituent effect of N-benzylated gramine derivatives that prevent the PP2A inhibition and dissipate the neuronal Ca2+ overload, as a multitarget strategy for the treatment of Alzheimer's disease” (Bioorg Med Chem, 2018).
# Calls of active or inactive are those of the source. The rule behind the calls is not given here.
# Legend:
# [1] = target: Glutamate NMDA receptor (Rattus norvegicus) (UniProt P35439+Q00959+Q00960+Q00961+Q62645+Q8VHN2+Q9R1M7); test: Inhibition of NMDA receptor in rat cortical embryonic neurons assessed as reduction in NMDA-induced cytosolic calcium level at 10 uM by Fluo-4 AM dye based fluorescence assay relative to control
# Outline: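 Cortical neurons came from E18 rat embryos (two pregnant rats). They were loaded with Fluo-4/AM (3 µM) in Krebs-HEPES, incubated with compound at 10 µM, then stimulated with NMDA 10 µM, and fluorescence was read at ex 485/em 520 nm. Normalized ΔF is reported as % blockade against vehicle (DMSO 0.1%), with ≥4 independent experiments in triplicate.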
# SH-SY5Y [2] = test: Cytotoxicity against human SH-SY5Y cells assessed as cell viability at 3 uM incubated for 48 hrs by MTT assay
# SH-SY5Y [3] = test: Neuroprotective activity against okadaic acid-induced cell death in human SH-SY5Y cells assessed as cell viability at 0.1 uM preincubated for 24 hrs followed by cotreatment with PPA2 inhibitor okadaic acid measured after 20 hrs by MTT assay (reference value: 50.1 +/- 0.2%); type: functional; conditions: read-out: Activity
# [4] = test system: Voltage-gated calcium channel; test: Inhibition of KCl-induced cytosolic voltage gated calcium channel opening in human SH-SY5Y cells at 10 uM by Fluo-4 AM dye based fluorescence assay relative to control; type: cell-based
# Outline: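 SH-SY5Y cells were loaded with Fluo-4/AM (10 µM) in Krebs-HEPES and preincubated with compound at 10 µM. They were then depolarized with 70 mM K+, and fluorescence (ex 485/em 520 nm) was monitored in real time. ΔF = (Fx−F0)/(Fmax−Fmin), using Triton X-100 for Fmax and MnCl2 for Fmin. Values are % blockade (100−ΔF) against vehicle (DMSO 0.1%), with ≥4 independent experiments in triplicate.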
# [5] = target: Voltage-gated calcium channel; test: Inhibition of KCl-induced cytosolic voltage gated calcium channel opening in human SH-SY5Y cells by Fluo-4 AM dye based fluorescence assay; type: cell-based
# Outline: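 Fluo-4/AM-loaded (10 µM) SH-SY5Y cells in Krebs-HEPES received compound at several concentrations before 70 mM K+ depolarization, with readings at ex 485/em 520 nm. ΔF was normalized to vehicle (DMSO 0.1%) cultures. IC50 is the concentration halving ΔF, from a variable-slope non-linear regression of log concentration vs normalized response. Three experiments in triplicate.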
# [6] = target: T1, Serine/threonine-protein phosphatase 2A 55 kDa regulatory subunit B alpha isoform (Homo sapiens) (UniProt P63151); test: (§1) Reversal of okadaic acid mediated PP2A PR55alpha B regulatory subunit inactivation in human SH-SY5Y cells at 0.1 uM preincubated for 24 hrs followed by cotreatment with PPA2 inhibitor okadaic acid for 18 hrs measured over 30 mins by pNPP based spectrophotometric analysis; type: cell-based
# T1 sequence (whole entry): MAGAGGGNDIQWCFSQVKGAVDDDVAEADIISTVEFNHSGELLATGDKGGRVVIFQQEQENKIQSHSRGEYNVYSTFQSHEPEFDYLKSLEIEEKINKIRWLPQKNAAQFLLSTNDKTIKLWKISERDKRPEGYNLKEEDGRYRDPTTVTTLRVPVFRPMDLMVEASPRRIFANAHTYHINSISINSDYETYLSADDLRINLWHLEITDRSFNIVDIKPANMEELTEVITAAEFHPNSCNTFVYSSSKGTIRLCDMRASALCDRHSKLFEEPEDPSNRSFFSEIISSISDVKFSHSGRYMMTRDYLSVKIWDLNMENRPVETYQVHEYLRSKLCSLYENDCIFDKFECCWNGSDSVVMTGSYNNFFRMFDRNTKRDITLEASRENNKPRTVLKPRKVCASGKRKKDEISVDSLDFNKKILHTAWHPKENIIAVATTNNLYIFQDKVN
# Outline: (§2)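 SH-SY5Y cells were preincubated with compound for 24 h, then exposed for 18 h to okadaic acid 15 nM plus compound in fresh MEM/F12 with 1% FBS. Phosphatase activity was measured by pNPP dephosphorylation for 30 min at 37 °C, reading p-nitrophenolate at 405 nm. Values were normalized to cells not exposed to OA; at least three independent experiments.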
# SH-SY5Y [7] = test: Cytotoxicity against human SH-SY5Y cells assessed as cell viability at 10 uM incubated for 48 hrs by MTT assay
# [8] = target: T1, Serine/threonine-protein phosphatase 2A 55 kDa regulatory subunit B alpha isoform (Homo sapiens); test: as §1, with “cells assessed as residual activity” for “cells”, “analysis relative to control” for “analysis”; type: cell-based; outline: as §2
SMILES,inhibition [1],inhibition (INH) [4],IC50 [5],Activity [6],Activity [8],Activity (SH-SY5Y [2]),viability at 0.1 µM (SH-SY5Y [3]),Activity (SH-SY5Y [7])
Cc1ccc2c(c1)c(CN1CCCCC1)cn2Cc1ccccc1,42%,87%,3.4 µM,Active,,,73%,
Cc1ccc(Cn2cc(CN3CCCCC3)c3cc(C)ccc32)cc1,32%,94%,3.6 µM,Active,,Non-Toxic,67%,
COC(=O)C1=C(C)NC(C)=C(C(=O)OC)C1c1ccccc1[N+](=O)[O-] [NIFEDIPINE],,32%,,,,,,
Cc1ccc2c(c1)c(CN1CCCCC1)cn2Cc1ccc(F)cc1,34%,79%,4.8 µM,Active,93%,Non-Toxic,67%,
CC12CC3CC(C)(C1)CC(N)(C3)C2,41%,,,,,,,

# Continued by falling IC50 [5], values first:
inhibition [1],inhibition (INH) [4],IC50 [5],Activity [6],Activity [8],SMILES,Activity (SH-SY5Y [2]),viability at 0.1 µM (SH-SY5Y [3]),Activity (SH-SY5Y [7])
22%,90%,3 µM,,,Cc1ccc2c(c1)c(CN1CCCCC1)cn2Cc1cccc([N+](=O)[O-])c1,Non-Toxic,67%,
52%,95%,3 µM,Active,,Cc1ccc2c(c1)c(CN1CCCCC1)cn2Cc1ccc(Cl)cc1,Non-Toxic,67%,Toxic
37%,97%,2.2 µM,Active,,Cc1ccc2c(c1)c(CN1CCCCC1)cn2Cc1cccc(Cl)c1,Non-Toxic,67%,Toxic
24%,90%,1.8 µM,,,Cc1ccc2c(c1)c(CN1CCCCC1)cn2Cc1ccccc1[N+](=O)[O-],Non-Toxic,70%,
